PMC2692962 (Journal of molecular biology, 2009)

Legend:
[1] = molecular target: T1, NS3h_1b(con1) HCV helicase (Hepatitis C virus genotype 1b, UniProt Q9WMX2); experiment: Molecular beacon based helicase assay; type: biochemical; details: for unwinding rate, % of that seen with ATP: 0.5 mM NTP analog, 2 mM MgCl2, initial rates; for ability of divalent metal to support DNA unwinding: metal replacing Mg^2+; for DNA unwinding rate, times faster than ATP: 0.5 mM NTP, 2 mM MgCl2, 25 nM NS3h, 22 °C; for Vmax, Michaelis-Menten / Km: data at or below 1 mM NTP; for Vmax, substrate inhibition model: global fit to equation (2); for Km: read-out: Km, Michaelis-Menten
T1 sequence (Q9WMX2 1192-1657): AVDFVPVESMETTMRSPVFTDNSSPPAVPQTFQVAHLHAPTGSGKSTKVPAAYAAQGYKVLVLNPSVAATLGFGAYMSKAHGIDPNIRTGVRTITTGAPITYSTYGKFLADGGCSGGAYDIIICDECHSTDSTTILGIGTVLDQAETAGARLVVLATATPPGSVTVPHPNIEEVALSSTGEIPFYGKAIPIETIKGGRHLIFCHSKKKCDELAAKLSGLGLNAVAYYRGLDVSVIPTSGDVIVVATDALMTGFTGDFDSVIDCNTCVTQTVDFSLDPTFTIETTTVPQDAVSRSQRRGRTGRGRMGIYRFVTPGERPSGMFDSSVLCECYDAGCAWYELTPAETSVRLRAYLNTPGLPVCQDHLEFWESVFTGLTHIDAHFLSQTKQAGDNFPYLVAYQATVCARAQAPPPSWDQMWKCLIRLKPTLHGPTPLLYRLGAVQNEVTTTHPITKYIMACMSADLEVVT

[2] = molecular target: T1, NS3h_1b(con1) HCV helicase; experiment: mantADP; type: binding; details: FRET, metal replacing Mg^2+
[3] = molecular target: T1, NS3h_1b(con1) HCV helicase; experiment: ATP hydrolysis assay; type: biochemical; details: for ATP hydrolysis in the presence of RNA: 0.1 mg/ml poly(U), 15 nM NS3h; for ATP hydrolysis in the presence of RNA / ATP hydrolysis in the absence of RNA: 2 mM ATP, 37 °C; for ATP hydrolyzed for each 25 bp duplex separated: MBHA conditions, 25 nM NS3h, 1.25 mM metal; for ATP hydrolyzed for each 25 bp duplex separated / rate of ATP hydrolysis: 1 mM ATP; for rate of ATP hydrolysis: in MBHA, 25 nM NS3h_1b(con1), 1.25 mM metal chloride, triplicate; for ATP hydrolysis in the absence of RNA: no nucleic acid, 100 nM NS3h, versus rate without added metal; for ATP hydrolyzed in the time needed to separate a single base pair: steady state unwinding versus ATP hydrolysis, only divalent cation present
[4] = molecular target: T1, NS3h_1b(con1) HCV helicase; experiment: Single-turnover MBHA; type: biochemical; details: for Afast / kfast / Aslow / kslow: 0.5 mM NTP
Procedure, shortened: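 Enzyme (50 nM NS3h) and 10 nM 17 bp Cy5 beacon DNA substrate in 50 mM MOPS pH 6.5 with 4 mM MgCl2 were rapidly mixed 1:1 with 1.0 mM NTP plus 2 μM dT20 trap. Fluorescence gave substrate remaining, corrected against a substrate-free blank and pre-NTP signal. Product (5 nM minus remaining) was fit to a two-phase first-order equation. Three independent reactions were run.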

HCV helicase [5] = details: ref Kyono et al.; cited from earlier work
full-length NS3 = details: ref Wardell et al.; cited from earlier work
HCV helicase [6] = details: ref Locatelli et al.; cited from earlier work
[7] = 17 base pairs substrate, two-phase fit

Structure (SMILES): Nc1ncnc2c1ncn2[C@@H]1O[C@H](COP(=O)(O)OP(=O)(O)OP(=O)(O)O)[C@@H](O)[C@H]1F [2′-F-ATP]
- unwinding rate, % of that seen with ATP [1]: 145%

Structure (SMILES): [Cl][Mn][Cl] [Mn^2+, MnCl2]
- MBHA substrate unwound, times faster than with Mg^2+ ([1]; 25 nM NS3h_1b(con1), 1 mM ATP, 1.25 mM MgCl2 or MnCl2): about 14 times
- ability of divalent metal to support DNA unwinding ([1]; data not shown): could fuel unwinding
- formation of enzyme-metal-NTP complex [2]: formed an enzyme-metal-NTP complex
- ATP hydrolysis in the presence of RNA [3]: supported hydrolysis
- ATP hydrolyzed for each 25 bp duplex separated [3]: about 75 ATP
- rate of ATP hydrolysis [3]: 605 ± 4 nM/min
- ATP hydrolysis in the absence of RNA [3]: inhibited the rate of hydrolysis
- ATP hydrolyzed in the time needed to separate a single base pair [3]: 3 ATP

Structure (SMILES): [Cl-].[Cl-].[Zn+2] [Zn^2+, ZnCl2]
- ability of divalent metal to support DNA unwinding ([1]; data not shown): did not support
- formation of enzyme-metal-NTP complex [2]: formed an enzyme-metal-NTP complex
- ATP hydrolysis in the presence of RNA [3]: supported hydrolysis
- ATP hydrolysis in the absence of RNA [3]: inhibited the rate of hydrolysis

Structure (SMILES): Nc1ncnc2c1ncn2[C@@H]1O[C@H](COP(=O)([O-])OP(=O)([O-])OP(=O)(O)O)[C@@H](O)[C@H]1O.[Mg+2] [Mg(ATP)^2−]
- maximal steady state unwinding rate ([1]; 25 nM NS3h): 0.8 nM/min
- Vmax for unwinding, times faster than Mg(GTP)^2− ([1]; Michaelis-Menten fit, data up to 1 mM Mg(NTP)^2−, 0.25 mM free Mg^2+): 15 times
- kcat of unwinding ([1]; calculated from maximal steady state rate at 25 nM NS3h, assumes monomer): 0.032 min⁻¹

Structure (SMILES): Cc1cn([C@H]2C[C@H](O)[C@@H](COP(=O)(O)OP(=O)(O)OP(=O)(O)O)O2)c(=O)[nH]c1=O [dTTP]
- Afast ([4]; 17 base pairs substrate): 3.4 ± 0.4 nM
- kfast ([4]; 17 base pairs substrate): 9.1 ± 0.4 min⁻¹
- Aslow [4, 7]: 0.48 ± 0.03 nM
- kslow [4, 7]: 0.28 ± 0.06 min⁻¹
- Afast ([4]; 30 base pairs substrate): 2.6 ± 0.03 nM
- Aslow ([4]; 30 base pairs substrate): 0.66 ± 0.02 nM
- kfast ([4]; 30 base pairs substrate): 4.8 ± 0.3 min⁻¹
- kslow ([4]; 30 base pairs substrate): 0.50 ± 0.02 min⁻¹
- DNA unwinding rate, times faster than ATP [1]: about 3 fold
- Vmax, Michaelis-Menten ([1]; 0.25 mM free Mg^2+): 5.3 nM/min
- Vmax, substrate inhibition model ([1]; 0.25 mM free Mg^2+): 50 nM/min
- Km ([1]; 0.25 mM free Mg^2+): 300 µM

Structure (SMILES): Nc1ncnc2c1ncn2[C@@H]1O[C@H](COP(=O)(O)OP(=O)(O)OP(=O)(O)O)C[C@H]1O [3′-dATP]
- DNA unwinding rate, times faster than ATP [1]: 3 fold

Structure (SMILES): Nc1ncnc2c1ncn2[C@H]1C[C@H](O)[C@@H](COP(=O)(O)OP(=O)(O)OP(=O)(O)O)O1 [dATP]
- use of dATP compared with ATP for unwinding (HCV helicase [5]): used equally well
- unwinding relative to that observed with ATP (full-length NS3): 60%

Structure (SMILES): [Co+2] [Co^2+]
- ability of divalent metal to support DNA unwinding ([1]; data not shown): did not support
- ATP hydrolysis in the presence of RNA [3]: supported hydrolysis
- ATP hydrolysis in the absence of RNA [3]: inhibited the rate of hydrolysis

Structure (SMILES): [Cl-].[Cl-].[Mg+2] [Mg^2+, MgCl2]
- ATP hydrolysis in the presence of RNA [3]: supported hydrolysis
- ATP hydrolyzed for each 25 bp duplex separated [3]: about 1,000 ATP
- rate of ATP hydrolysis [3]: 629 ± 5.4 nM/min
- ATP hydrolysis in the absence of RNA [3]: enhanced hydrolysis
- ATP hydrolyzed in the time needed to separate a single base pair [3]: about 40 ATP

Structure (SMILES): Nc1ncnc2c1ncn2[C@@H]1O[C@H](COP(=O)(O)OP(=O)(O)OP(=O)(O)O)[C@@H](O)[C@H]1O [ATP]
- Afast ([4]; 17 base pairs substrate): 3.1 ± 0.02 nM
- kfast ([4]; 17 base pairs substrate): 8.4 ± 0.1 min⁻¹
- Aslow [4, 7]: 0.70 ± 0.04 nM
- kslow [4, 7]: 0.28 ± 0.05 min⁻¹
- Afast ([4]; 30 base pairs substrate): 1.8 ± 0.03 nM
- Aslow ([4]; 30 base pairs substrate): 1.2 ± 0.03 nM
- kfast ([4]; 30 base pairs substrate): 3.1 ± 0.1 min⁻¹
- kslow ([4]; 30 base pairs substrate): 0.46 ± 0.03 min⁻¹
- Vmax, Michaelis-Menten ([1]; 0.25 mM free Mg^2+): 0.79 nM/min
- Vmax ([1]; equation (3), ATP and GTP both present): 1.6 nM/min
- Vmax, substrate inhibition model ([1]; 0.25 mM free Mg^2+): 10 nM/min
- Ki ([1]; read-out: Ki (ATP), equation (3), ATP and GTP both present): 690 µM
- Km ([1]; 0.25 mM free Mg^2+): 70 µM
- unwinding, times better than dATP (HCV helicase [6]): 100 times

Structure (SMILES): Nc1ncnc2c1ncn2C1OC(COP(=O)([O-])OP(=O)([O-])OP(=O)([O-])[O-])C(O)C1O.[Mn+2] (stereo not shown) [Mn(ATP)^2−]
- hydrolysis by the open form, times slower than Mg(ATP)^2− ([3]; enzyme not bound to RNA): at least 100 times

Structure (SMILES): [N-]=[N+]=NC1C(O)C(COP(=O)(O)OP(=O)(O)OP(=O)(O)O)OC1n1cnc2c(N)ncnc21 (stereo not shown) [2′-azido-ATP]
- unwinding rate, % of that seen with ATP [1]: 61%

Structure (SMILES): Nc1ncnc2c1ncn2[C@H]1CC[C@@H](CO[P@@](=O)(O)O[P@](=O)(O)OP(=O)(O)O)O1 [2′,3′-ddATP]
- DNA unwinding rate, times faster than ATP [1]: 2.7 fold

Structure (SMILES): [Cl-].[Na+] [NaCl]
- IC50 ([1]; read-out: IC50, inhibition of NS3h catalyzed DNA unwinding, MBHA, data not shown): 15 mM

Structure (SMILES): Nc1ncnc2c1ncn2[C@@H]1O[C@H](COP(=O)(O)OP(=O)(O)OP(=O)(O)O)[C@@H](O)[C@@H]1O [2′-ara-ATP]
- unwinding rate, % of that seen with ATP [1]: practically the same unwinding rates as ATP

Structure (SMILES): O=c1[nH]c(=O)c2ncn([C@@H]3O[C@H](COP(=O)(O)OP(=O)(O)OP(=O)(O)O)[C@@H](O)[C@H]3O)c2[nH]1 [XTP, Xanthosine triphosphate]
- unwinding rate, % of that seen with ATP [1]: 7%

Structure (SMILES): Nc1nc2c(ncn2[C@@H]2O[C@H](COP(=O)(O)OP(=O)(O)OP(=O)(O)O)[C@@H](O)[C@H]2O)c(=O)[nH]1 [GTP]
- reaction amplitude, times less than in ATP fueled reactions ([4]; 17 base pair substrate): 7 times
- Afast ([4]; 17 base pairs substrate): 0.42 ± 0.03 nM
- kfast ([4]; 17 base pairs substrate): 8.3 ± 1.9 min⁻¹
- Afast ([4]; 30 base pairs substrate): 0.58 ± 0.08 nM
- Aslow ([4]; 30 base pairs substrate): 0.11 ± 0.05 nM
- kfast ([4]; 30 base pairs substrate): 0.61 ± 0.06 min⁻¹
- kslow ([4]; 30 base pairs substrate): 0.62 ± 0.08 min⁻¹
- Vmax, Michaelis-Menten ([1]; 0.25 mM free Mg^2+): 0.05 nM/min
- Kii (GTP) ([1]; equation (3), GTP as non-competitive inhibitor of ATP fueled unwinding): 0.65 mM
- Vmax, substrate inhibition model ([1]; 0.25 mM free Mg^2+): 0.41 nM/min
- Km ([1]; 0.25 mM free Mg^2+): 410 µM

Structure (SMILES): CO[C@@H]1[C@H](O)[C@@H](COP(=O)(O)OP(=O)(O)OP(=O)(O)O)O[C@H]1n1cnc2c(N)ncnc21 [2′-O-methyl-ATP]
- unwinding rate, % of that seen with ATP [1]: 34%

Structure (SMILES): [Ca+2] [Ca^2+]
- ability of divalent metal to support DNA unwinding ([1]; data not shown): did not support
- ATP hydrolysis in the absence of RNA [3]: inhibited the rate of hydrolysis
